Source: ChEMBL document CHEMBL3745692, “Novel iodoacetamido benzoheterocyclic derivatives with potent antileukemic activity are inhibitors of STAT5 phosphorylation” (Eur J Med Chem, 2016)

Experiments:
[1] = test system: K562; experiment: Antiproliferative activity against human K562 cells after 48 hrs by trypan blue dye exclusion assay; type: functional, cell-based; details: K562, 48 h
[2] = test system: K562; experiment: Induction of apoptosis in human K562 cells after 48 hrs by annexinV and propidium iodide staining based flow cytometry; type: functional, cell-based; details: K562, 48 h
In short: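 After 48 h drug exposure, 1×10^6 cells were washed in PBS and spun at 200×g for 5 min. They were stained with FITC-annexin V plus propidium iodide for 15 min at 20 °C and annexin V-positive cells counted by flow cytometry. Apoptosis was also scored morphologically with acridine orange/ethidium bromide, counting at least 300 cells. AC50 is the concentration inducing apoptosis in 50% of cells; mean ± SE from two to three experiments.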

[3] = biological target: T1, Signal transducer and activator of transcription 5A (Homo sapiens) (UniProt P42229); experiment: Inhibition of STAT5 phosphorylation in human K562 cells at 2 uM after 24 hrs by flow cytometry (reference value: 315.56); type: cell-based
T1 sequence (whole entry): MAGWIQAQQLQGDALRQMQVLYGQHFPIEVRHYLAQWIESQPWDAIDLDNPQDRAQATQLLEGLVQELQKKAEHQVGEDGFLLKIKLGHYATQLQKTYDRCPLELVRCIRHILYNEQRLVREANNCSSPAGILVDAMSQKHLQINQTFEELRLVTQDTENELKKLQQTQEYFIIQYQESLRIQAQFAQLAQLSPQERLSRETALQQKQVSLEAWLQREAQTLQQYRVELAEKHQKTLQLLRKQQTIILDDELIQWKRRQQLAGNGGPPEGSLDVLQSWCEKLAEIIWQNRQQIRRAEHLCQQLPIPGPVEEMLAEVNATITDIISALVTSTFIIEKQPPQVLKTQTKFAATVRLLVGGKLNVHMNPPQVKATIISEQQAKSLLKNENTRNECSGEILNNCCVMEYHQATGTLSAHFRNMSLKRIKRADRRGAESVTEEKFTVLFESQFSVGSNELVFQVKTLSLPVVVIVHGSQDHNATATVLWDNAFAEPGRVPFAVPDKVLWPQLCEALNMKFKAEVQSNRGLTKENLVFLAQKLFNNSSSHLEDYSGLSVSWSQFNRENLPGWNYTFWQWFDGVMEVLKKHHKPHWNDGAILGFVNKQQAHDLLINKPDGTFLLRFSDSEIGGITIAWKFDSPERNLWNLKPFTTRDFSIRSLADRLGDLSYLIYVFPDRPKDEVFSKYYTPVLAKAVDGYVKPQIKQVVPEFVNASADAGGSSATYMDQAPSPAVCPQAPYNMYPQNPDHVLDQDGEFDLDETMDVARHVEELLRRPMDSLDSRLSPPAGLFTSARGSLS
In short: (§1)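 After 24 h exposure, about 1×10^6 K562 cells were PBS-washed and fixed/permeabilised for 20 min at 4 °C. They were then stained for 30 min at 4 °C with PE-conjugated anti-pSTAT5 monoclonal antibody, with an isotype antibody as control. Median fluorescence was read by flow cytometry and compared with untreated cells stained for pSTAT5.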

[4] = test system: K562; experiment: Cell cycle arrest in human K562 cells assessed as accumulation at S-phase at 2 uM for 24 hrs by propidium iodide staining based flow cytometry (reference value: 47.84%); type: functional
In short: (§2)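 K562 cells were exposed to compound for 24 h. They were then washed in ice-cold PBS and resuspended at 1×10^6/mL in a hypotonic solution of propidium iodide 50 µg/mL in 0.1% sodium citrate with 0.03% NP-40. After 30 min, DNA content was read by flow cytometry as single-parameter histograms and cell cycle phase distribution (%) was modelled.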

[5] = test system: K562; experiment: Cell cycle arrest in human K562 cells assessed as accumulation at G1 phase at 2 uM for 24 hrs by propidium iodide staining based flow cytometry (reference value: 39.27%); type: functional; in short: as §2
[6] = test system: K562; experiment: Cell cycle arrest in human K562 cells assessed as accumulation at G2M-phase at 2 uM for 24 hrs by propidium iodide staining based flow cytometry (reference value: 12.89%); type: functional; in short: as §2
[7] = organism: Bos taurus; experiment: Inhibition of [3H]colchicine binding to bovine tubulin at 5 uM by DEAE-cellulose filter method
In short: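 Reaction mixtures contained 1 µM tubulin, 5 µM [3H]colchicine and 5 µM test compound. Result is given as % inhibition of colchicine binding ± SD.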

[8] = biological target: Tubulin (Bos taurus, UniProt Q6B856+Q862L2+Q862F3); experiment: Inhibition of bovine brain tubulin polymerization by spectrophotometry
In short: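 Bovine brain tubulin (10 µM) was pre-incubated with varying compound concentrations in glutamate buffer at 30 °C, then cooled to 0 °C. GTP was added ([…] final) and the mixture warmed to 30 °C. Assembly was followed by turbidity at 350 nm.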

[9] = test system: K562; experiment: Cell cycle arrest in human K562 cells assessed as accumulation at G1 phase at 3 uM for 24 hrs by propidium iodide staining based flow cytometry (reference value: 39.27%); type: functional
In short: (§3)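 K562 cells in RPMI 1640 with 10% FCS, penicillin/streptomycin and L-glutamine, 5% CO2, 37 °C; exposed 24 h. Cells washed in ice-cold PBS, resuspended at 1×10^6/mL in hypotonic solution of propidium iodide 50 µg/mL in 0.1% sodium citrate plus 0.03% nonidet P-40 for 30 min. DNA content read as single-parameter flow cytometry histograms; phase distribution modelled.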

[10] = test system: K562; experiment: Cell cycle arrest in human K562 cells assessed as accumulation at S-phase at 3 uM for 24 hrs by propidium iodide staining based flow cytometry (reference value: 47.84%); type: functional; in short: as §3
[11] = biological target: T1, Signal transducer and activator of transcription 5A (Homo sapiens); experiment: Inhibition of STAT5 phosphorylation in human K562 cells at 3 uM after 24 hrs by flow cytometry (reference value: 315.56); type: cell-based; in short: as §1
[12] = test system: K562; experiment: Cell cycle arrest in human K562 cells assessed as accumulation at G2M-phase at 3 uM for 24 hrs by propidium iodide staining based flow cytometry (reference value: 12.89%); type: functional; in short: as §3
[13] = biological target: T1, Signal transducer and activator of transcription 5A (Homo sapiens); experiment: Inhibition of STAT5 phosphorylation in human K562 cells at 2 uM after 24 hrs by flow cytometry relative to control; type: cell-based
In short: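 K562 cells were exposed for 24 h. About 1×10^6 cells were fixed and permeabilized for 20 min at 4 °C, then stained for 30 min at 4 °C with PE-conjugated anti-pSTAT5 monoclonal antibody; an isotype IgG1 antibody served as the background control. Median fluorescence was read by flow cytometry and compared with untreated cells stained for pSTAT5.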

[14] = biological target: T1, Signal transducer and activator of transcription 5A (Homo sapiens); experiment: Inhibition of STAT5 phosphorylation in human K562 cells at 3 uM after 24 hrs by flow cytometry relative to control; type: cell-based; in short: as §1

| SMILES | IC50 [1] [µM] | AC50 [2] [µM] | Flu intensity [3] | Activity [4] [%] | Activity [5] [%] | Activity [6] [%] | further results |
| --- | --- | --- | --- | --- | --- | --- | --- |
| COc1ccc(C(=O)c2oc3ccccc3c2NC(=O)CI)cc1 | 2.9 | 6.8 | – | – | – | – | – |
| COc1cc(C(=O)c2c(NC(=O)CI)c3ccccc3n2C)cc(OC)c1OC | 4.3 | 8.2 | – | – | – | – | – |
| COc1cc(C(=O)c2cc3c(NC(=O)CI)cccc3o2)cc(OC)c1OC | 0.8 | 4.5 | 272 | 53.09 | 33.67 | 16.24 | – |
| COc1ccc2c(NC(=O)CI)c(C(=O)c3cc(OC)c(OC)c(OC)c3)oc2c1 | 0.12 | 0.45 | – | – | – | – | inhibition [7]: 54%; IC50 [8]: 1.8 µM |
| COc1cc(C(=O)c2sc3cc(C)ccc3c2NC(=O)CI)cc(OC)c1OC | 1 | 4.7 | – | – | – | – | Activity [9]: 41.47%; Activity [10]: 27.66%; Flu intensity [11]: 200; Activity [12]: 30.87% |
| COc1cc(C(=O)c2oc3ccc(NC(=O)CI)cc3c2C)cc(OC)c1OC | 18 | 26.8 | – | – | – | – | – |
| COc1cc(C(=O)c2cc3cccc(NC(=O)CI)c3o2)cc(OC)c1OC | > 50 | > 50 | – | – | – | – | – |
| COc1cc(C(=O)c2cc3cc(NC(=O)CI)cc(OC)c3s2)cc(OC)c1OC | 0.78 | 3.7 | 201 | 33.7 | 19.94 | 45.36 | – |
| COc1cc(C(=O)c2cc3cc(NC(=O)CI)ccc3o2)cc(OC)c1OC | 0.6 | 2.9 | 255 | 53.52 | 39.48 | 7 | inhibition [13]: 19% |
| COc1cc(C(=O)c2c(NC(=O)CI)c3cccc(OC)c3n2C)cc(OC)c1OC | 0.8 | 4.6 | 58.2 | 19.55 | 77.64 | 2.81 | inhibition [7]: 38%; IC50 [8]: 2 µM |
| COc1cc(C(=O)c2oc3ccccc3c2NC(=O)CI)cc(OC)c1OC | 0.9 | 6.5 | – | – | – | – | Activity [9]: 75.37%; Activity [10]: 20.98%; Flu intensity [11]: 98.3; IC50 [8]: > 20 µM; Activity [12]: 3.65% |
| COc1cc(C(=O)c2cc3ccc(NC(=O)CI)cc3o2)cc(OC)c1OC | 0.6 | 2.9 | – | – | – | – | Activity [9]: 37.06%; Activity [10]: 51.3%; Flu intensity [11]: 289; Activity [12]: 11.1% |
| COc1ccc2oc(C(=O)c3cc(OC)c(OC)c(OC)c3)c(NC(=O)CI)c2c1 | 3.2 | 7.8 | – | – | – | – | – |
| COc1cc(C(=O)c2cc3cc(NC(=O)CI)ccc3s2)cc(OC)c1OC | 0.8 | 4.2 | 279 | 54.92 | 32.96 | 12.12 | – |
| COc1cc2oc(C(=O)c3cc(OC)c(OC)c(OC)c3)cc2cc1NC(=O)CI | 0.4 | 2 | 225 | 52.26 | 43.33 | 4.41 | inhibition [13]: 29% |
| COc1cc(C(=O)c2oc3c(OC)cccc3c2NC(=O)CI)cc(OC)c1OC | 14 | 24 | – | – | – | – | – |
| COc1cc(C(=O)c2sc3ccccc3c2NC(=O)CI)cc(OC)c1OC | 18 | 28 | – | – | – | – | – |
| COc1ccc(C(=O)c2oc3ccccc3c2NC(=O)CI)cc1OC | 22 | 48 | – | – | – | – | – |
| COc1cc(C(=O)c2[nH]c3ccccc3c2NC(=O)CI)cc(OC)c1OC | 0.5 | 2.4 | – | – | – | – | Activity [9]: 31.82%; Activity [10]: 57.79%; Flu intensity [11]: 222; inhibition [14]: 30%; Activity [12]: 9.39% |
| Cc1ccc(NC(=O)c2ccc(CN3CCN(C)CC3)cc2)cc1Nc1nccc(-c2cccnc2)n1 [IMATINIB] | – | 0.68 | – | – | – | – | – |
